Holding throughout (assay type): protein-complex assay
Assay [1] concerns the target T1, 20S proteasome (Homo sapiens) (UniProt P49721+P20618+P28074+P28062+P28065+P28072+P25786+P25787+P25788+P25789+P28066+P60900+O14818+Q8TAA3+P40306+A5LHX3+P49720+P28070+Q99436). Kind of assay: Activation of human 20S proteosome assessed as increase in 7-amino-4-methylcoumarin release at 30 uM using mixture of chymotrypsin-like Suc-LLVY-AMC, trypsin-like Boc-LRR-AMC and caspase-like Z-LLE-AM fluorogenic peptides as substrates preincubated for 15 mins followed by substrate mixture addition and measured for 1 hr by fluorescence assay relative to control. Conditions: filed as activator, time 75.0 min. In short, it runs like this: (§1)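 Purified human 20S proteasome pre-incubated 15 min at 37°C with compound (3, 10 or 30 μM) or DMSO vehicle. Substrate mix then added: Suc-LLVY-AMC, Boc-LRR-AMC and Z-LLE-AMC, 13.3 μM each. AMC fluorescence followed over 1 h. Fold increase in activity calculated against untreated 20S.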

The target in assay [2] is T1, 20S proteasome (Homo sapiens). Kind of assay: Induction of human 20S proteosome mediated human alpha-synuclein degradation. Conditions: filed as activator, dose 0.5-10 µM. The gist of the method:
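Compound pre-incubated with purified human 20S proteasome. Pure human α-synuclein then added and the mix incubated 4 h. Digests resolved and silver stained. α-Synuclein bands quantified using 20S proteasome subunits as loading control, n=3.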

For assay [3] the target is unchanged. Kind of assay: Activation of human 20S proteosome assessed as fold increase in proteosome activity at 1.3 uM using mixture of chymotrypsin-like Suc-LLVY-AMC, trypsin-like Boc-LRR-AMC and caspase-like Z-LLE-AM fluorogenic peptides as substrates by fluorescence assay relative to control. Conditions: filed as activator.
For assay [4] the target is unchanged. Description: Activation of human 20S proteosome assessed as concentration required to cause double the proteosome activity using caspase-like Z-LLE-AM fluorogenic peptide as substrate. Conditions: filed as activator. The gist of the method:
(§2)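 Human 20S proteasome activity measured by AMC fluorescence over time. Each fluorogenic substrate (CT-L Suc-LLVY-AMC, Tryp-L Boc-LRR-AMC, Casp-L Z-LLE-AMC) tested alone and as an equal-amount mixture. Six-point compound titration, 1.25–40 μM, run in triplicate. AC200, the concentration that doubles 20S activity, derived from the concentration-response curves.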

Assay [5] shares this target. Kind of assay: Activation of human 20S proteosome assessed as fold increase in proteosome activity at 10.5 uM using chymotrypsin-like Suc-LLVY-AMC fluorogenic peptide as substrate by fluorescence assay relative to control. Particulars: filed as activator.
The target is the same in assay [6]. Kind of assay: Activation of human 20S proteosome assessed as fold increase in proteosome activity at 1.7 uM using trypsin-like Boc-LRR-AMC fluorogenic peptide as substrate by fluorescence assay relative to control. Particulars: filed as activator.
For assay [7] the target is unchanged. Kind of assay: Activation of human 20S proteosome assessed as concentration required to cause double the proteosome activity using trypsin-like Boc-LRR-AMC fluorogenic peptide as substrate. Particulars: filed as activator. The gist of the method:
as §2

For assay [8] the target is unchanged. Description: Activation of human 20S proteosome assessed as increase in 7-amino-4-methylcoumarin release at 3 uM using mixture of chymotrypsin-like Suc-LLVY-AMC, trypsin-like Boc-LRR-AMC and caspase-like Z-LLE-AM fluorogenic peptides as substrates preincubated for 15 mins followed by substrate mixture addition and measured for 1 hr by fluorescence assay relative to control. Conditions: filed as activator, time 75.0 min. The gist of the method: as §1

The target is the same in assay [9]. Description: Activation of human 20S proteosome assessed as fold increase in proteosome activity at 2.8 uM using caspase-like Z-LLE-AM fluorogenic peptide as substrate by fluorescence assay relative to control. Conditions: filed as activator.
For assay [10] the target is unchanged. Description: Activation of human 20S proteosome assessed as concentration required to cause double the proteosome activity using chymotrypsin-like Suc-LLVY-AMC, trypsin-like Boc-LRR-AMC and caspase-like Z-LLE-AM fluorogenic peptides as substrates. Particulars: filed as activator. The gist of the method:
as §2

Assay [11] has the same target. Description: Activation of human 20S proteosome assessed as concentration required to cause double the proteosome activity using chymotrypsin-like Suc-LLVY-AMC fluorogenic peptide as substrate. Particulars: filed as activator. The gist of the method:
as §2

Assay [12] has the same target. Kind of assay: Activation of human 20S proteosome assessed as fold increase in proteosome activity at 2.3 uM using mixture of chymotrypsin-like Suc-LLVY-AMC, trypsin-like Boc-LRR-AMC and caspase-like Z-LLE-AM fluorogenic peptides as substrates by fluorescence assay relative to control. Particulars: filed as activator.
Assay [13] shares this target. Description: Activation of human 20S proteosome assessed as fold increase in proteosome activity at 2.5 uM using trypsin-like Boc-LRR-AMC fluorogenic peptide as substrate by fluorescence assay relative to control. Particulars: filed as activator.
Assay [14] has the same target. Description: Activation of human 20S proteosome assessed as fold increase in proteosome activity at 8.1 uM using chymotrypsin-like Suc-LLVY-AMC fluorogenic peptide as substrate by fluorescence assay relative to control. Conditions: filed as activator.
Assay [15] has the same target. Description: Activation of human 20S proteosome assessed as fold increase in proteosome activity at 5.8 uM using caspase-like Z-LLE-AM fluorogenic peptide as substrate by fluorescence assay relative to control. Conditions: filed as activator.
The target is the same in assay [16]. Kind of assay: Activation of human 20S proteosome assessed as fold increase in proteosome activity at 2 uM using mixture of chymotrypsin-like Suc-LLVY-AMC, trypsin-like Boc-LRR-AMC and caspase-like Z-LLE-AM fluorogenic peptides as substrates by fluorescence assay relative to control. Conditions: filed as activator.
Assay [17] has the same target. Description: Activation of human 20S proteosome assessed as fold increase in proteosome activity at 5.6 uM using caspase-like Z-LLE-AM fluorogenic peptide as substrate by fluorescence assay relative to control. Conditions: filed as activator.
Assay [18] shares this target. Description: Activation of human 20S proteosome assessed as fold increase in proteosome activity at 5 uM using trypsin-like Boc-LRR-AMC fluorogenic peptide as substrate by fluorescence assay relative to control. Conditions: filed as activator.
For assay [19] the target is unchanged. Kind of assay: Activation of human 20S proteosome assessed as fold increase in proteosome activity at 12.9 uM using chymotrypsin-like Suc-LLVY-AMC fluorogenic peptide as substrate by fluorescence assay relative to control. Particulars: filed as activator.

Molecules are shown by their SMILES.

For `Cc1ccc2c(c1)N=C(c1ccccc1)N(Cc1ccccc1)C2c1ccccc1` (configuration not stated), the fold change (FC) in assay [1] was 8.1.

For `COc1ccc2c(c1)N=C(c1ccccc1)N(c1cccc3cccnc13)C2c1ccccc1` (configuration not stated), the fold change (FC) in [1] worked out at 5.3.

Turning to `COc1ccc2c(c1)N=C(c1ccccc1)N(CC1CCN(C)CC1)C2c1ccccc1` (configuration not stated), the fold change (FC) in [1] was found to be 1.2.

For `CCCCCCN1C(c2ccccc2)=Nc2cc(OC)ccc2C1c1ccccc1` (configuration not stated), the fold change (FC) in [1] was found to be 1.6.

As for `C=CCN1C(c2ccccc2)=Nc2cc(OC)ccc2C1c1ccccc1` (configuration not stated), the fold change (FC) in assay [1] was determined as 2.3.

Regarding `COc1ccc2c(c1)N=C(C1CC1)N(Cc1ccccc1)C2c1ccccc1` (configuration not stated), the fold change (FC) in [1] came out at 2.7.

For `COc1ccc2c(c1)N=C(C)N(Cc1ccccc1)C2c1ccccc1` (configuration not stated), the fold change (FC) in assay [1] worked out at 1.8.

On to `COc1ccc2c(c1)N=C(c1ccccc1)N(Cc1ccccn1)C2c1ccccc1` (configuration not stated), for which the fold change (FC) in assay [1] was 2.

In the case of `COc1ccc2c(c1)N=C(c1ccccc1)N(C1CCN(Cc3ccccc3)CC1)C2c1ccccc1` (configuration not stated), the Activity entry was “Dose-dependent effect” in assay [2] and more than 200% in assay [8]. Further, the fold change (FC) stood at 5.5 in assay [3]; 3.8 in assay [5]; 7 in [1]; 8.7 in assay [6]; 10.6 in assay [9]. The AC200 in assay [4] was determined as 2.8 µM; in assay [7], 1.7 µM; in assay [10], 1.3 µM; in [11], 10.5 µM.

For the compound `CCCCCC1=Nc2cc(OC)ccc2C(c2ccccc2)N1Cc1ccccc1` (configuration not stated), the fold change (FC) in assay [1] is 2.8.

With `c1ccc(CN2C(c3ccccc3)=Nc3ccccc3C2c2ccccc2)cc1` (configuration not stated), in assay [1], the fold change (FC) worked out at 4.

On to `COc1ccc2c(c1)N=C(c1ccccc1)N(c1ccccn1)C2c1ccccc1` (configuration not stated), for which, in assay [1], the fold change (FC) turned out to be 6.9.

Regarding `COc1ccc2c(c1)N=C(c1ccccc1)N(CC#N)C2c1ccccc1` (configuration not stated), the fold change (FC) in assay [1] was 2.7.

As to `COc1ccc2c(c1)N=C(c1ccccc1)N(c1ccccc1)C2c1ccccc1` (configuration not stated), the fold change (FC) in assay [12] is 11.1; in [1] it was 9.5; in assay [13], 15; in assay [14], 6.7; in [15] it was 15.3. The AC200 worked out at 5.8 µM in assay [4], 2.5 µM in assay [7], 2.3 µM in assay [10] and 8.1 µM in [11]. The Activity in assay [8] is more than 200%.

In the case of `COc1ccc2c(c1)N=C(C1CCCCC1)N(Cc1ccccc1)C2c1ccccc1` (configuration not stated), in [1], the fold change (FC) came to 6.5.

On to `COc1ccc2c(c1)N=C(c1ccccc1)N(CC1CCCCC1)C2c1ccccc1` (configuration not stated), for which, in assay [1], the fold change (FC) came to 8.2.

As for `COc1ccc2c(c1)N=C(c1ccccc1)N(C1CCN(C)CC1)C2c1ccccc1` (configuration not stated), the fold change (FC) in assay [1] came to 1.

Turning to `CCCCCc1ccc2c(c1)N=C(c1ccccc1)N(Cc1ccccc1)C2c1ccccc1` (configuration not stated), the fold change (FC) in [1] stood at 2.8.

Regarding `COc1ccc2c(c1)N=C(c1ccccc1)N(C1CCCCC1)C2c1ccccc1` (configuration not stated), the fold change (FC) in assay [1] came to 6.7.

For `COc1ccc2c(c1)N=C(c1ccccc1)N(c1cccnc1)C2c1ccccc1` (configuration not stated), the fold change (FC) in assay [1] was 5.9.

On to `COc1ccc2c(c1)N=C(C(C)C)N(Cc1ccccc1)C2c1ccccc1` (configuration not stated), for which, in [1], the fold change (FC) amounted to 2.3.

`COc1ccc2c(c1)N=C(c1ccccc1)N(Cc1ccccc1)C2c1ccccc1` (configuration not stated): the fold change (FC) in assay [16] worked out at 10.1; in assay [17], 13.4; in assay [1] it was 7.9; in assay [18] it was 11.7; in [19], 5.6. For the same compound, the AC200 worked out at 5.6 µM in assay [4], 5 µM in assay [7], 2 µM in assay [10] and 12.9 µM in assay [11]. In addition, the Activity in assay [8] was more than 200%.

Take `COc1ccc2c(c1)N=C(c1ccccc1)N(CC1CCOCC1)C2c1ccccc1` (configuration not stated): the fold change (FC) in [1] is 1.6.

With `COc1ccc2c(c1)N=C(c1ccccc1)N(CCc1ccccn1)C2c1ccccc1` (configuration not stated), the fold change (FC) in assay [1] amounted to 2.8.

(Values after ChEMBL document CHEMBL4732168, “Dihydroquinazolines enhance 20S proteasome activity and induce degradation of α-synuclein, an intrinsically disordered protein associated with neurodegeneration” (Bioorg Med Chem Lett, 2021).)
